# ARFGAP1 inhibitor: inhibitors of rat ARFGAP1 GAP activity, primary screen, biochemical, fluorescence polarization, GDP tracer | Arfgap1-stimulated ARF1 GTP hydrolysis, GDP FP detection | inhibition, % at 16.5 µM | 360,000 tested, 0.26% active | AID 651572, 2012;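 active = inhibition above a per-plate limit, mean inhibition of low control wells plus 3 SD, cut at about 25% in these data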;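 note: 0% = DMSO wells with enzyme and 100% = wells lacking Arfgap1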
# Target sequence (Q62848 1-136 limits assumed): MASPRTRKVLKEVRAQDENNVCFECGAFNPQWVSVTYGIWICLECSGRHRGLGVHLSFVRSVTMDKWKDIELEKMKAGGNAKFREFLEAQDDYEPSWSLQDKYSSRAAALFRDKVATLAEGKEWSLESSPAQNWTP
#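 system = rat Arfgap1 catalytic domain, aa 1-136 | technique = FP, GDP Alexa 633 tracer displaced from anti-GDP antibody, 620/688 nm | compound = one concentration, 16.5 µM, DMSO 1.26% | medium = HEPES-based buffer, pH 7.5 | timing = compound-enzyme preincubation 20 min, reaction 120 min, detection 60 min, 25 °C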
# ASAP1 GAP inh: inhibitors of human ASAP1 ArfGAP activity, primary screen, biochemical, fluorescence polarization; Arf-GAP with SH3 domain, ANK repeat and PH domain-containing protein 1 (Homo sapiens), …; ASAP1-stimulated ARF1 GTP hydrolysis, GDP FP detection; inhibition, % at 16.5 µM; 360,000 tested, 0.19% active; in the data active = inhibition above about 25%;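 note: 0% = vehicle with enzyme and substrate and 100% = no enzyme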
# sPLA2-III inh: human group III sPLA2 inhibitors, primary screen, biochemical, QFRET, BODIPY PC-A2 liposome substrate | Group 3 secretory phospholipase A2 (Homo sapiens), Q9NZ20 | AID 743126, 2013 | 370,000 tested, 0.56% active | QFRET BODIPY PC-A2 liposome hydrolysis, fluorescence | inhibition, % at 12.2 µM;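 active = inhibition above mean plus 3 SD of compounds lying within the high and low control bounds, cut at about 19% in these data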;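 note: 0% = median of test compound wells and 100% = no enzyme DMSO wells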
# Calb FLC: C. albicans growth inhibition with fluconazole, primary screen, CaCi-2 strain, Alamar Blue fluorescence; C. albicans CaCi-2 + fluconazole, 48 h; growth inhibition, % (test concentration not listed); 300,000 tested, 0.57% active;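 active = growth inhibition above about 58% in most replicates, limit read from the data, passing the limit was not always enough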;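 note: all wells also contain fluconazole at 8 µg/ml as a sub-toxic cotreatment; 0% = median of DMSO wells and 100% = median of geldanamycin control wells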
# SKKanGAS inh: S. pyogenes SKKanGAS growth inhibitors in kanamycin, primary screen, streptokinase expression inhibitor project, SKKanGAS strain, BacTiter-Glo luminescence. 6 h. inhibition, % at 7.5 µM. 300,000 tested, 1.3% active;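 active = mean replicate score, as percent of positive control median, at least 50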;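 note: strain carries kanamycin resistance gene driven by streptokinase promoter and grows in 40 µg/ml kanamycin; loss of luminescence reflects streptokinase promoter inhibition or plain growth inhibition; 0% = median of DMSO wells and 100% = positive control at its reference dose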
# Numbers without * were called inactive; · = not tested or not shown. An excerpt weighted towards active compounds, which were near 2.3% of everything screened.
SMILES,ARFGAP1 inhibitor,ASAP1 GAP inh,sPLA2-III inh,Calb FLC,SKKanGAS inh
CCn1c(O)c(N=NC(=O)CNC(=O)c2cccnc2)c2ccccc21,-3,0,2,·,·
CC(=O)c1c(C)nc(-c2cccc([N+](=O)[O-])c2)n1O,-1,-2,2,76*,18
CSc1cccc(NC(=O)CCc2ccccc2)c1,10,-6,1,-5,-7
CC1CCCN(C(=S)SCC(=O)c2cc(Br)cc(Br)c2O)C1 (centres undefined),9,11,7,-5,56*
CCCCCCCCN1C(=O)[C@@H](CC(=O)NCCc2ccccc2OC)C[C@@]2(C(=O)OC)C1=C[C@H](C(C)C)O[C@@H]2C1CC1,·,·,-4,·,·
CCCn1c(=O)c(C(=O)NNC(=O)c2ccc(Cl)cc2Cl)c(O)c2ccccc21,-8,-1,8,·,70*
CC(=N)c1c(O)c2ccccc2oc1=O,2,-4,-2,1,2
Cc1cccc(C(=O)NNC(=O)c2c(O)c3ccccc3n(C)c2=O)c1,10,8,7,-4,88*
COc1cc(OC)cc(C(=O)NC(C(=O)NNC(=O)CN(C)S(=O)(=O)c2ccc(C)cc2)C(C)C)c1 (centres undefined),7,7,-3,·,·
CN1OC[C@@H]2CN(C(=O)C(C)(C)C)[C@H](c3cccc(Oc4ccccc4)c3)C[C@@H]21,6,-10,9,·,·
COc1ccc(S[C@]2(C(=O)N(C)C)CC(=O)N(C(=O)CCc3ccccc3)[C@@H]2c2ccc(OC)cc2)cc1,·,·,0,·,·
CC(C)C[C@H](NC(=O)c1nc[nH]c1C(=O)NCc1ccccc1)C(=O)OCc1ccccc1,19,20,-11,5,54*
Cc1ccc2sc(NNC(=O)c3cc(=O)c4ccccc4o3)nc2c1C,10,-4,13,-9,86*
Oc1ccc(/C=N/Nc2cc(N3CCCC3)nc(N3CCCC3)n2)cc1,28*,13,1,-4,-17
O=C(CSc1nc(-c2ccc(F)cc2)nc2ccc(F)cc12)Nc1cccc(C(=O)O)c1,0,-11,-18,-4,68*
CCCCOc1cccc(OCC(=O)Nc2nc3ccccc3[nH]2)c1,8,-5,9,-4,22
Cc1ccc(Cn2cc(/C=N/NC(=O)Cc3nnc(NC(=O)c4ccc(C)cc4)s3)c3ccccc32)cc1,2,15,0,4,58*
CCCCc1nc2cc(C(=O)N3CCC(OCCOC)CC3)ccc2o1,13,-4,-1,-4,63*
Cc1[nH]n(-c2ccccc2)c(=O)c1/C=N/N(c1ccccc1)c1ccccc1,-2,2,-3,-14,78*
COCCN=c1scc(-c2ccco2)n1/N=C/c1ccc(O)c(O)c1O,1,-10,13,·,·
Cc1ccc(CSc2ncnc3c2cnn3Cc2ccccc2)cc1,-3,1,8,-2,65*
C[C@@H]1CN([C@@H](C)CO)C(=O)CCCn2cc(nn2)CO[C@H]1CN(C)C(=O)Nc1ccc(-c2cccs2)cc1,-4,2,11,·,·
Cc1cccc(CNC(=S)OCCN2CCCC23CCC(c2ccccc2)CC3)c1 (centres undefined),·,·,-9,·,·
COc1ccc(O)c(-c2cc(-c3cccc(Br)c3)n[nH]2)c1,9,8,-14,-4,56*
CCOC(=O)[C@]12CCCC=C1N(CCc1ccc(OC)c(OC)c1)C(=O)[C@H](CC(=O)NCCCCc1ccccc1)C2,4,8,-6,·,·
CCOc1ccc(NC(=O)NNC(=O)c2cc3ccccc3cc2O)cc1,-8,13,14,86*,-3
C=CCN1C(=O)[C@@H](CC(=O)NCCc2ccccc2OC)[C@]2(C(=O)OCC)CCCCC/C=C/12,·,·,3,·,·
O=S(=O)(c1ccccc1F)N1CCN(CC(O)c2ccccc2)CC1 (centres undefined),-9,-5,1,6,-4
Fc1ccc(F)c(Cn2ccc3ccc(-c4ccc5ccn(Cc6cc(F)ccc6F)c5c4)cc32)c1,·,·,1,·,·
